We go through 4 compounds from paper PMC11170203 (Saudi Pharmaceutical Journal : SPJ, 2024).

The nature of assay [1]: Ferric reducing antioxidant power. The following applies: mean ± S.D. of three measurements. A digest of the protocol:
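FRAP reagent is acetate buffer (300 mM, pH 3.6), TPTZ (10 mM in 40 mM HCl) and FeCl3·6H2O (20 mM) at 10:1:1, prewarmed 10 min at 37 °C. The test extract reacts with the reagent for 30 min at 37 °C, and Fe(II)-TPTZ is read at 593 nm. Values come from a ferrous sulfate calibration curve, as FeSO4 equivalents per g extract. Ascorbic acid is the reference; three independent experiments, mean ± SD.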

The nature of assay [2]: DPPH radical scavenging assay. A digest of the protocol:
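The test extract (6.25–400 ug/mL) is mixed 1:1 with 0.06 mM DPPH in absolute ethanol and incubated 30 min in the dark. Absorbance is read at 517 nm and corrected with a DPPH-free sample background. BHT is the standard. % inhibition = (Acontrol − Asample)/Acontrol × 100. IC50 comes from dose-response curves; three independent experiments, mean ± SD.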

The target of assay [3] is collagenase from Clostridium histolyticum. The assay is described as follows: Collagenase enzyme inhibitory assay. Type of assay: biochemical. The conditions noted are these: concentration range 15.63–1000 µg/mL. A digest of the protocol: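 Clostridium histolyticum collagenase (0.1 mg/mL) is preincubated with the test extract in tricine buffer (50 mM tricine, 10 mM CaCl2, 400 mM NaCl, pH 7.5) for 20 min at 37 °C. FALGPA substrate (1 mM solution) is added, and absorbance is read at 335 nm after 15 min. EGCG is the positive control. IC50 is taken from dose-response curves of % inhibition, with three independent experiments.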

Assay [4] addresses porcine pancreatic elastase (Sus scrofa, UniProt P00772). Put plainly: Elastase enzyme inhibitory assay. Type of assay: biochemical. The following applies: concentration range 15.63–1000 µg/mL. A digest of the protocol: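 Porcine pancreatic elastase and the test extract in Tris-HCl (100 mM, pH 8.0) are incubated 5 min at 37 °C. The reaction is started with succinyl-Ala-Ala-Ala-p-nitroanilide (4.4 mM solution in Tris-HCl), and absorbance is read at 410 nm. EGCG is the positive control and distilled water the negative control. IC50 is taken from dose-response curves of % inhibition, with three independent experiments.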

In another assay the target is T1, hyaluronidase (Bos taurus, UniProt Q2YDK3).
T1 sequence (Q2YDK3 36-553): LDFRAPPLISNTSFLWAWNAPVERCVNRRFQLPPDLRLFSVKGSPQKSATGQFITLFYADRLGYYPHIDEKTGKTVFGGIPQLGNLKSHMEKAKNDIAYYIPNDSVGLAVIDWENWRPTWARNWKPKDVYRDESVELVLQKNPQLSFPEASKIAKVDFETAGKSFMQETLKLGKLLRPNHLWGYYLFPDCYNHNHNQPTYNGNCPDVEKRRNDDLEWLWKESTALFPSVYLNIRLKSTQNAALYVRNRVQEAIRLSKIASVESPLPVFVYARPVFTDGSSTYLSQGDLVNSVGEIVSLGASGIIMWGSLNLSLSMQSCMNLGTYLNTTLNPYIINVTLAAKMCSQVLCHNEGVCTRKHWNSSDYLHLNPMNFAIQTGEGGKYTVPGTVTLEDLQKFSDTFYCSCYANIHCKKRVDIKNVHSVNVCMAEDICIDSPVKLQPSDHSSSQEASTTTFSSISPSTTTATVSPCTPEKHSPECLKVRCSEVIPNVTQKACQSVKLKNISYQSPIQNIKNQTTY
Put plainly: Hyaluronidase enzyme inhibitory assay. The assay is classed as biochemical. The following applies: concentration range 25–250 µg/mL. A digest of the protocol: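 The test extract in 10% DMSO is incubated with hyaluronidase 10 min at 37 °C, then with CaCl2 (12.5 mM solution) for 10 min. Sodium hyaluronate is added for 40 min at 37 °C. NaOH (0.9 M) and sodium borate (0.2 M) are added and heated 3 min at 100 °C. PDMAB (67 mM) is added for 10 min at 37 °C, and absorbance is read at 585 nm. Tannic acid is the reference; IC50 comes from dose-response curves, three independent experiments.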

Chain of porcine pancreatic elastase (P00772 27-266): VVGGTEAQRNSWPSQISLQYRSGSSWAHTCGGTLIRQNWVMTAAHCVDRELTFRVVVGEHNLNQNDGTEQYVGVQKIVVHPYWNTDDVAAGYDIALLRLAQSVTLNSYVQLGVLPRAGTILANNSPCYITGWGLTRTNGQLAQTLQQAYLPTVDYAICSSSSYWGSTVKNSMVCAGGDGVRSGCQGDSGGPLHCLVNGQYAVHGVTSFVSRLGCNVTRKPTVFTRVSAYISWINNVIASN

On to `O=C1O[C@H]([C@@H](O)CO)C(O)=C1O` [Ascorbic acid], for which the FRAP in assay [1] is recorded as 4794.7 ± 5.507 µM FeSO4/g extract.

On to `Cc1cc(C(C)(C)C)c(O)c(C(C)(C)C)c1` [BHT, butylated hydroxytoluene], for which the “DPPH (IC50)” value in assay [2] (mean ± S.D. of three measurements) is 20.721 ± 0.138 µg/mL. In addition, the DPPH radical scavenging IC50 in assay [2] (unit as printed in the results text) was determined as 20.72 ± 0.138 µg/mL.

Consider `O=C(O[C@@H]1Cc2c(O)cc(O)cc2O[C@@H]1c1cc(O)c(O)c(O)c1)c1cc(O)c(O)c(O)c1` [EGCG, epigallocatechin gallate], for which the “Collagenase inhibition IC50” value in assay [3] was 33.662 ± 0.302 µg/mL. In assay [4], the “Elastase inhibition IC50” value was found to be 33.334 ± 0.299 µg/mL.

For tannic acid, at hyaluronidase, the “Hyaluronidase inhibition IC50” value worked out at 30.652 ± 0.626 µg/mL.
